Test results published in ChEMBL document CHEMBL1142917, “Synthesis and structure-antibacterial activity relationship investigation of isomeric 2,3,5-substituted perhydropyrrolo[3,4-d]isoxazole-4,6-diones” (2007).
Values after ≈ are worked out from the molar mass of the structure shown.

Key:
[1] = tested on: Enterococcus faecalis; assay: Antibacterial activity against Enterococcus faecalis ATCC 29212 by broth microdilution method; type: functional
How it was run: (§1)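 NCCLS broth microdilution in Mueller–Hinton broth, DMSO stocks. Twofold series of 1600 to 0.39 μg/ml, or 1000 to 0.975 μg/ml for some compounds. Inoculum set to 0.5 McFarland (1×10^8 CFU/ml), diluted 1/10, giving 5×10^5 CFU/ml per well. Plates incubated 16-20 h at 35 °C. MIC taken as the lowest concentration preventing visible growth. Ampicillin reference.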

[2] = tested on: Staphylococcus aureus; assay: Antibacterial activity against Staphylococcus aureus ATCC 25923 by broth microdilution method; type: functional; how it was run: as §1

Row | SMILES | MIC [1] | MIC [2]
1 | CN1O[C@H]2C(=O)N(c3ccccc3)C(=O)[C@H]2[C@@H]1c1ccc(Cl)cc1 | 1170 µM (≈ 401 µg/mL) | 1170 µM (≈ 401 µg/mL)
2 | COc1cc([C@@H]2[C@@H]3C(=O)N(c4ccccc4)C(=O)[C@@H]3ON2C)ccc1OCc1ccccc1 | > 3600 µM | 3600 µM (≈ 1600 µg/mL)
3 | CN1O[C@H]2C(=O)N(c3ccccc3)C(=O)[C@H]2[C@H]1c1ccc(Cl)cc1 | 730 µM (≈ 250 µg/mL) | 360 µM (≈ 123 µg/mL)
4 | CN1C(=O)[C@H]2[C@@H](c3ccc(Cl)cc3)N(C)O[C@H]2C1=O | 1430 µM (≈ 401 µg/mL) | 1430 µM (≈ 401 µg/mL)
5 | COc1cc([C@H]2[C@@H]3C(=O)N(c4ccccc4)C(=O)[C@@H]3ON2C)ccc1OCc1ccccc1 | 1130 µM (≈ 502 µg/mL) | 280 µM (≈ 124 µg/mL)
6 | CN1C(=O)[C@@H]2[C@@H](ON(C)[C@H]2c2ccc([N+](=O)[O-])cc2)C1=O | 5490 µM (≈ 1600 µg/mL) | 2750 µM (≈ 801 µg/mL)
7 | CN1C(=O)[C@@H]2[C@@H](ON(C)[C@H]2c2ccc(Cl)cc2)C1=O | 1430 µM (≈ 401 µg/mL) | 1430 µM (≈ 401 µg/mL)
8 | CN(C)c1ccc([C@@H]2[C@@H]3C(=O)N(c4ccccc4)C(=O)[C@@H]3ON2C)cc1 | > 4550 µM | 4550 µM (≈ 1600 µg/mL)
9 | CCN(CC)c1ccc([C@H]2[C@@H]3C(=O)N(c4ccccc4)C(=O)[C@@H]3ON2C)cc1 | 4220 µM (≈ 1600 µg/mL) | 4220 µM (≈ 1600 µg/mL)
10 | CN(C)c1ccc([C@H]2[C@@H]3C(=O)N(c4ccccc4)C(=O)[C@@H]3ON2C)cc1 | 710 µM (≈ 249 µg/mL) | 360 µM (≈ 127 µg/mL)
11 | CN1O[C@H]2C(=O)N(c3ccccc3)C(=O)[C@H]2[C@H]1c1ccc([N+](=O)[O-])cc1 | 710 µM (≈ 251 µg/mL) | 570 µM (≈ 201 µg/mL)
12 | Cc1ccc([C@H]2[C@@H]3C(=O)N(c4ccccc4)C(=O)[C@@H]3ON2C)cc1 (relative stereo) | 1240 µM (≈ 400 µg/mL) | 620 µM (≈ 200 µg/mL)
13 | COc1ccc([C@@H]2[C@@H]3C(=O)N(C)C(=O)[C@@H]3ON2C)cc1 (relative stereo) | > 5790 µM | 5790 µM (≈ 1600 µg/mL)
14 | Cc1ccc([C@H]2[C@@H]3C(=O)N(C)C(=O)[C@@H]3ON2C)cc1 (relative stereo) | 6150 µM (≈ 1600 µg/mL) | 3070 µM (≈ 799 µg/mL)
15 | CN1C(=O)[C@H]2[C@@H](c3ccccc3)N(C)O[C@H]2C1=O (relative stereo) | 1620 µM (≈ 399 µg/mL) | 810 µM (≈ 199 µg/mL)
16 | COc1ccc([C@@H]2[C@@H]3C(=O)N(c4ccccc4)C(=O)[C@@H]3ON2C)cc1 (relative stereo) | 1180 µM (≈ 399 µg/mL) | 590 µM (≈ 200 µg/mL)

Row | SMILES | MIC [1] | MIC [2]
17 | CN1O[C@H]2C(=O)N(c3ccccc3)C(=O)[C@H]2[C@H]1c1ccccc1 (relative stereo) | 5190 µM (≈ 1600 µg/mL) | > 5190 µM
18 | COc1ccc([C@H]2[C@@H]3C(=O)N(C)C(=O)[C@@H]3ON2C)cc1 (relative stereo) | > 5790 µM | 1450 µM (≈ 401 µg/mL)
19 | CN1C(=O)[C@H]2[C@@H](c3cccc(Cl)c3)N(C)O[C@H]2C1=O (relative stereo) | 2850 µM (≈ 800 µg/mL) | 1430 µM (≈ 401 µg/mL)
20 | CN1C(=O)[C@@H]2[C@@H](ON(C)[C@H]2c2cccc(Br)c2)C1=O (relative stereo) | 1230 µM (≈ 400 µg/mL) | 620 µM (≈ 202 µg/mL)
21 | CN1O[C@H]2C(=O)N(c3ccccc3)C(=O)[C@H]2[C@@H]1c1ccccc1 (relative stereo) | 1620 µM (≈ 500 µg/mL) | 410 µM (≈ 126 µg/mL)
22 | CN1C(=O)[C@H]2[C@@H](c3ccc(Br)cc3)N(C)O[C@H]2C1=O (relative stereo) | 1230 µM (≈ 400 µg/mL) | 2460 µM (≈ 800 µg/mL)
23 | Cc1ccc([C@@H]2[C@@H]3C(=O)N(C)C(=O)[C@@H]3ON2C)cc1 (relative stereo) | > 6150 µM | 6150 µM (≈ 1600 µg/mL)
24 | CN1C(=O)[C@@H]2[C@@H](ON(C)[C@H]2c2ccccc2)C1=O (relative stereo) | 1020 µM (≈ 251 µg/mL) | 510 µM (≈ 126 µg/mL)
25 | CN1C(=O)[C@@H]2[C@@H](ON(C)[C@H]2c2cccc(Cl)c2)C1=O (relative stereo) | 1430 µM (≈ 401 µg/mL) | 710 µM (≈ 199 µg/mL)
26 | CN1C(=O)[C@H]2[C@@H](c3ccc(N(C)C)cc3)N(C)O[C@H]2C1=O (relative stereo) | 1380 µM (≈ 399 µg/mL) | 1380 µM (≈ 399 µg/mL)
27 | CN1C(=O)[C@@H]2[C@@H](ON(C)[C@H]2c2ccc(N(C)C)cc2)C1=O (relative stereo) | 5530 µM (≈ 1600 µg/mL) | 1380 µM (≈ 399 µg/mL)
28 | CN1C(=O)[C@@H]2[C@@H](ON(c3ccccc3)[C@H]2c2ccc(N(C)C)cc2)C1=O (relative stereo) | 1140 µM (≈ 401 µg/mL) | 280 µM (≈ 98.4 µg/mL)
29 | Cc1ccc([C@@H]2[C@@H]3C(=O)N(c4ccccc4)C(=O)[C@@H]3ON2C)cc1 (relative stereo) | 3100 µM (≈ 999 µg/mL) | 3100 µM (≈ 999 µg/mL)
30 | COc1ccc([C@H]2[C@@H]3C(=O)N(c4ccccc4)C(=O)[C@@H]3ON2C)cc1 (relative stereo) | 1180 µM (≈ 399 µg/mL) | 1180 µM (≈ 399 µg/mL)
31 | CC1(C)S[C@@H]2[C@H](NC(=O)[C@H](N)c3ccccc3)C(=O)N2[C@H]1C(=O)O [AMPICILLIN] | 2 µM (≈ 0.699 µg/mL) | 2 µM (≈ 0.699 µg/mL)

Now from value to compound:

Row | MIC [1] | MIC [2] | SMILES
32 | 280 µM (≈ 98.9 µg/mL) | 570 µM (≈ 201 µg/mL) | CN1O[C@H]2C(=O)N(c3ccccc3)C(=O)[C@H]2[C@@H]1c1ccc([N+](=O)[O-])cc1
33 | 690 µM (≈ 201 µg/mL) | 1370 µM (≈ 399 µg/mL) | CN1C(=O)[C@H]2[C@@H](c3ccc([N+](=O)[O-])cc3)N(C)O[C@H]2C1=O
34 | 520 µM (≈ 201 µg/mL) | 130 µM (≈ 50.3 µg/mL) | CN1O[C@H]2C(=O)N(c3ccccc3)C(=O)[C@H]2[C@@H]1c1ccc(Br)cc1 (relative stereo)
35 | 280 µM (≈ 98.4 µg/mL) | 280 µM (≈ 98.4 µg/mL) | CN1C(=O)[C@H]2[C@@H](c3ccc(N(C)C)cc3)N(c3ccccc3)O[C@H]2C1=O (relative stereo)
36 | 80 µM (≈ 25.4 µg/mL) | 80 µM (≈ 25.4 µg/mL) | CCN(CC)c1ccc([C@@H]2[C@@H]3C(=O)N(C)C(=O)[C@@H]3ON2C)cc1 (relative stereo)
37 | 630 µM (≈ 200 µg/mL) | 630 µM (≈ 200 µg/mL) | CCN(CC)c1ccc([C@H]2[C@@H]3C(=O)N(C)C(=O)[C@@H]3ON2C)cc1 (relative stereo)
38 | 620 µM (≈ 202 µg/mL) | 310 µM (≈ 101 µg/mL) | CN1C(=O)[C@@H]2[C@@H](ON(C)[C@H]2c2ccc(Br)cc2)C1=O (relative stereo)
39 | 650 µM (≈ 252 µg/mL) | 320 µM (≈ 124 µg/mL) | CN1O[C@H]2C(=O)N(c3ccccc3)C(=O)[C@H]2[C@H]1c1cccc(Br)c1 (relative stereo)
40 | 620 µM (≈ 202 µg/mL) | 1230 µM (≈ 400 µg/mL) | CN1C(=O)[C@H]2[C@@H](c3cccc(Br)c3)N(C)O[C@H]2C1=O (relative stereo)
41 | 660 µM (≈ 250 µg/mL) | 330 µM (≈ 125 µg/mL) | CCN(CC)c1ccc([C@@H]2[C@@H]3C(=O)N(c4ccccc4)C(=O)[C@@H]3ON2C)cc1 (relative stereo)
42 | 650 µM (≈ 249 µg/mL) | 330 µM (≈ 126 µg/mL) | COc1cc([C@H]2[C@@H]3C(=O)N(C)C(=O)[C@@H]3ON2C)ccc1OCc1ccccc1 (relative stereo)
43 | 520 µM (≈ 201 µg/mL) | 130 µM (≈ 50.3 µg/mL) | CN1O[C@H]2C(=O)N(c3ccccc3)C(=O)[C@H]2[C@@H]1c1cccc(Br)c1 (relative stereo)
44 | 520 µM (≈ 201 µg/mL) | 120 µM (≈ 46.5 µg/mL) | CN1O[C@H]2C(=O)N(c3ccccc3)C(=O)[C@H]2[C@H]1c1ccc(Br)cc1 (relative stereo)
45 | 130 µM (≈ 49.7 µg/mL) | 130 µM (≈ 49.7 µg/mL) | COc1cc([C@@H]2[C@@H]3C(=O)N(C)C(=O)[C@@H]3ON2C)ccc1OCc1ccccc1 (relative stereo)
